Assay: Toxicity liver stage against HepG2, at 10uM
Assay type: cell-based
Set-up: test concentration 10 uM, cell line HepG2-A16-CD81EGFP
Conditions: human, HepG2-A16-CD81EGFP cells; read-out: INHIBITION
Outline: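 Uninfected HepG2-A16-CD81EGFP cells, 3 × 10^3 per well, 1536-well, plated on prespotted compound at 10 μM final, parasite-free screening media added to match infected plates; puromycin 10 μM positive, DMSO 0.5% negative; run in parallel with 48 h PbLuc assay at 37 °C, 5% CO2; viability by CellTiter-Glo luminescence, normalized to controls.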
Molecule `O=C(NC[C@@H]1CCCO1)c1cc(Br)cnc1N1CCCCC1` has a cytotoxicity at 10 µM of -1.69%.
For `CN1C(=O)[C@H](OC(N)=O)[C@@H](C(=O)Nc2ccccc2)C12CCNCC2`, the cytotoxicity at 10 µM was 2.73%.
Molecule `Cc1c(CC(C#N)C(=O)Nc2cccc(O)c2)cnn1C` (configuration not stated) has a cytotoxicity at 10 µM of 0.781%.
Molecule `COc1coc(C(=O)Nc2nc(-c3cccnc3)cs2)cc1=O` has a cytotoxicity at 10 µM of 2.66%.
With `COC(=O)C1CCCN1Cc1ccco1` (configuration not stated) the cytotoxicity at 10 µM was 9.21%.
Molecule `CN1CC2(CCN(C(=O)C3CCC3)CC2)COc2ccccc2S1(=O)=O` has a cytotoxicity at 10 µM of 10.2%.
Molecule `COC(=O)C(NC(=O)Nc1ccc(C(C)=O)cc1)C(C)C` (configuration not stated) has a cytotoxicity at 10 µM of 4.31%.
With `CC(C)CCN1CN=C(NS(=O)(=O)c2ccc(F)cc2)NC1` the cytotoxicity at 10 µM was -3.03%.
With `O=C1CSC(c2ccsc2)c2sccc2N1` (configuration not stated) the cytotoxicity at 10 µM was 2.19%.
`COCCN1C(=O)[C@]2(CC[C@@H]3CN(C(=O)NC4CCCC4)C[C@@H]32)N=C1C` showed a cytotoxicity at 10 µM of -8.85%.
For `CC(C)NC(=O)N1CCN(S(=O)(=O)C2CC2)CC2(CNC(=O)C2)C1` (configuration not stated), the cytotoxicity at 10 µM was 1%.
`O=C1CCOC[C@]2(CN(Cc3ccccc3)C[C@H]2c2cccnc2)N1` gave a cytotoxicity at 10 µM of 4.73%.
Molecule `CC(=O)N1CCOC(c2ccnc(N(C)C)n2)C1` (configuration not stated) has a cytotoxicity at 10 µM of 1.62%.
With `CC(C)N1CCC(c2cnc(-c3cn[nH]c3)cn2)CC1` the cytotoxicity at 10 µM was 5.36%.
Molecule `O=C(O)c1ccccc1-n1cc(CN2CCOC(c3cc[nH]n3)C2)cn1` (configuration not stated) has a cytotoxicity at 10 µM of 3.33%.
For `CC(=O)NC1CCc2ccc(S(=O)(=O)NCc3ncccc3C)cc21` (configuration not stated), the cytotoxicity at 10 µM was 10.4%.
In the case of `O=C(Nc1nncs1)C1CSCN1C(=O)C1CCCC1` (configuration not stated), the cytotoxicity at 10 µM is reported as 11.3%.
For `CSc1cccc(NC(=O)CCC(=O)Nc2nccs2)c1`, the cytotoxicity at 10 µM was -5.05%.
In the case of `COCCN(C(=O)c1cc(C)no1)c1ccc(C#N)cc1`, the cytotoxicity at 10 µM is reported as 6.51%.
For `O=C(NCc1cccc(F)c1)c1cccc(C(=O)N2CCCC2)n1`, the cytotoxicity at 10 µM was 5.79%.
Molecule `Cc1cc(C2CCCN(Cc3ncc(C)o3)C2)n[nH]1` (configuration not stated) has a cytotoxicity at 10 µM of 4.63%.
In the case of `Cc1cnn(CCNCc2cc(-c3ccccc3)no2)c1`, the cytotoxicity at 10 µM is reported as -3.03%.
Molecule `O=C(N1CCSCC1)C1(O)Cc2ccccc2C1` has a cytotoxicity at 10 µM of 6.35%.
For `O=S(=O)(CCN1CCCC1Cn1cccn1)c1ccccc1` (configuration not stated), the cytotoxicity at 10 µM was -11.9%.
`CCNC(=O)Nc1c(C)cnn1Cc1cc(F)ccc1F` gave a cytotoxicity at 10 µM of 5.28%.
`CCC(CC)(CCO)CNC(=O)c1ccon1` gave a cytotoxicity at 10 µM of 6.27%.
`O=C(O)c1cc2c(c(S(=O)(=O)N(CCCO)c3ccccc3)c1)CCC2` showed a cytotoxicity at 10 µM of 6.58%.
`CN(Cc1ccccc1NCc1cscn1)C(=O)c1cccs1` gave a cytotoxicity at 10 µM of 0.503%.
Molecule `CN1CCCC(N2CCN(c3cc(C(F)(F)F)ccn3)CC2)C1` (configuration not stated) has a cytotoxicity at 10 µM of 5.12%.
`Cc1cc(C(=O)CN2CCN(c3nccs3)CC2)c(C)n1C1CC1` gave a cytotoxicity at 10 µM of 10.6%.
`c1cc(CN2CCN(Cc3ccon3)C3(CCCCC3)C2)no1` showed a cytotoxicity at 10 µM of -16.7%.
`N#CCCN(CCN1CCOCC1)Cc1ccc(F)c(Br)c1` showed a cytotoxicity at 10 µM of -5.01%.
`O=C(CN1CCSCC1c1ccccc1)N1CCOCC1` (configuration not stated) gave a cytotoxicity at 10 µM of -5.88%.
In the case of `Cc1nn(C)c(C)c1CNC1CCOc2ccccc21` (configuration not stated), the cytotoxicity at 10 µM is reported as 7.75%.
For `Cc1nn(C)c(N(C)C)c1CNCC(O)c1ccccc1` (configuration not stated), the cytotoxicity at 10 µM was -0.989%.
Work on `CCCn1ccc2ccc(NC(=O)N(C)CCOC)cc21` yielded a cytotoxicity at 10 µM of 1.31%.
In the case of `COCCn1c2c(ccc1=O)CCN(C(=O)C1CC=CC1)CC2`, the cytotoxicity at 10 µM is reported as 4.77%.
`O=C(Nc1cccnc1)[C@H]1CN(Cc2cccs2)C[C@H]2OCC[C@@H]12` gave a cytotoxicity at 10 µM of -109%.
Work on `CN1CCN(Cc2cnc3n2CCN(C(=O)c2cnccn2)C3)CC1` yielded a cytotoxicity at 10 µM of -65.1%.
`CN(C)[C@@H]1CCN(C(=O)c2ccccn2)[C@H]1Cc1cnn(C)c1` showed a cytotoxicity at 10 µM of -70%.
`Cc1occc1C(=O)N1CCc2ncnc(C3CCOC3)c2CC1` (configuration not stated) showed a cytotoxicity at 10 µM of -85%.
`OCCC1CN(c2nc(-c3cccnc3)nc3c2CCNCC3)CCO1` (configuration not stated) showed a cytotoxicity at 10 µM of -2.64%.
Work on `CCCOC(=O)N1CCc2cccc(S(=O)(=O)N3CCOCC3)c2C1` yielded a cytotoxicity at 10 µM of -6.85%.
Work on `Cn1cccc1-c1cc(C(=O)N2CCCCC2c2ccc(F)cc2)[nH]n1` (configuration not stated) yielded a cytotoxicity at 10 µM of -2.8%.
With `O=C(Cn1ccc2ncccc2c1=O)N1CCSCC1` the cytotoxicity at 10 µM was -3.06%.
In the case of `CSCc1noc(-c2nc3c([nH]2)CCCNC3=O)n1`, the cytotoxicity at 10 µM is reported as -2.48%.
`COCCn1cncc1CN1CCCC(C(=O)Cc2ccccc2)C1` (configuration not stated) gave a cytotoxicity at 10 µM of -6.55%.
With `CCc1nc(CN(C)c2nccc(N3CCCC(O)C3)n2)no1` (configuration not stated) the cytotoxicity at 10 µM was 0.324%.
In the case of `CN(C)C(C(=O)NCCS(=O)(=O)N(C)C)c1cccc(F)c1` (configuration not stated), the cytotoxicity at 10 µM is reported as 2.73%.
For `CN(C)CCCn1ccc(-c2cccc(-c3ccccn3)c2)n1`, the cytotoxicity at 10 µM was -6.02%.
Molecule `CCC(=O)c1ccc(OCC(=O)N(C)C(C)c2ccon2)cc1` (configuration not stated) has a cytotoxicity at 10 µM of 1.71%.
Molecule `C=Cc1ccc(C(=O)NC2CCCc3nc(N(C)C)ncc32)cc1` (configuration not stated) has a cytotoxicity at 10 µM of 8.18%.
In the case of `Cn1c(CCC(=O)N2CCCC3(CC2)CNC(=O)O3)nc2cccnc21` (configuration not stated), the cytotoxicity at 10 µM is reported as -3.56%.
For `Cc1nc(N2CCN3CCCCC3C2)nc2cc(S(C)(=O)=O)ccc12` (configuration not stated), the cytotoxicity at 10 µM was -6.25%.
For `COCCN(Cc1cnn(C)c1)C(=O)C1CCC(=O)N(C2CCCC2)C1` (configuration not stated), the cytotoxicity at 10 µM was 6.11%.
Work on `O=C1CC(c2ncc(-c3ccc4c(c3)OCCO4)[nH]2)CN1C1CCCC1` (configuration not stated) yielded a cytotoxicity at 10 µM of 10.8%.
`O=C(CCC(F)(F)F)N1CCCC(CO)(CC2CC2)C1` (configuration not stated) showed a cytotoxicity at 10 µM of 2.75%.
`Cc1ccn2c(F)c(C(=O)N3CCC4(CCC(=O)N(C)C4)CC3)nc2c1` gave a cytotoxicity at 10 µM of 5.96%.
`CN(C)c1ncc2c(n1)CCCC2NC(=O)c1ccsc1` (configuration not stated) gave a cytotoxicity at 10 µM of 10%.
Work on `CCn1cc(CN2CCCn3nc(CNC(=O)N(C)C)cc3C2)cn1` yielded a cytotoxicity at 10 µM of 6.99%.
Work on `CCN(Cc1nc(COC)no1)C[C@]1(O)CCCN2CCCC[C@@H]21` yielded a cytotoxicity at 10 µM of -0.124%.
Molecule `NCCn1cc(C(=O)NCc2ccccc2-n2cccn2)nn1` has a cytotoxicity at 10 µM of -2.34%.
In the case of `Cc1nc(C)n(C2CCCN(C(=O)c3ccc4nccn4c3)C2)n1` (configuration not stated), the cytotoxicity at 10 µM is reported as -12%.
Molecule `O=C(c1ccc(Cn2ccccc2=O)o1)N1CCSCC1` has a cytotoxicity at 10 µM of -14.8%.
`COc1ncccc1CNC(=O)c1ccc(C)[nH]c1=O` showed a cytotoxicity at 10 µM of -2.22%.
`Cn1cc(NC(=O)N2CCC(Cc3ccccc3)CC2)ccc1=O` showed a cytotoxicity at 10 µM of 1.07%.
For `O=C(NCCCn1cncn1)N1CCCCCC1`, the cytotoxicity at 10 µM was -7.1%.
`CCCc1nc(C(C)(C)NC(=O)C2CC(=O)N(CC3CC3)C2)no1` (configuration not stated) showed a cytotoxicity at 10 µM of -3.61%.
In the case of `CCOC(=O)c1sc2ccsc2c1CNC(=O)C(C)(C)C#N`, the cytotoxicity at 10 µM is reported as -4.42%.
With `Cc1csc(C2CCCN(C(=O)c3cnc4n[nH]c(C)c4c3)C2)n1` (configuration not stated) the cytotoxicity at 10 µM was -9.39%.
`CCc1nc(-c2cncnc2C2CCCNC2)no1` (configuration not stated) gave a cytotoxicity at 10 µM of 1.73%.
In the case of `O=S1(=O)CCC(NCCn2cncc2-c2ccc3c(c2)CCCO3)C1` (configuration not stated), the cytotoxicity at 10 µM is reported as 2.97%.
`COCC1CN(c2ccc(C)nn2)Cc2cnn(C)c21` (configuration not stated) gave a cytotoxicity at 10 µM of 11.7%.
With `c1cncc(OC[C@]23COC[C@H]2CN(C2CCC2)C3)c1` the cytotoxicity at 10 µM was 4.64%.
In the case of `CN1C(Cn2cccn2)C[C@@H]2CN(Cc3ccccn3)CC[C@@H]21` (some centres not stated), the cytotoxicity at 10 µM is reported as 0.763%.
In the case of `COc1ccc(CN(Cc2ccco2)Cc2[nH]cnc2C)c(OC)c1`, the cytotoxicity at 10 µM is reported as -1.57%.
Molecule `CC(C)CN1C(=O)C2(CCN(Cc3cccs3)C2)c2ccccc21` (configuration not stated) has a cytotoxicity at 10 µM of 10.1%.
Work on `Cc1ccccc1CC(=O)N1C[C@@H]2COC[C@]2(CN(C)C)C1` yielded a cytotoxicity at 10 µM of 3.79%.
For `O=C(N1CCCC1)N1CCc2onc(COc3cccnc3)c2C1`, the cytotoxicity at 10 µM was -75.6%.
In the case of `CCCS(=O)(=O)N1CCOCC2(CCN(c3ccccn3)C2)C1` (configuration not stated), the cytotoxicity at 10 µM is reported as 2.42%.
`O=C(c1ccccn1)N1C[C@H]2CC[C@@H](C1)N(C(=O)c1ccsc1)C2` gave a cytotoxicity at 10 µM of 3.88%.
Molecule `CC(C)CNC(=O)[C@H]1C[C@H]2CN(C(=O)NCCc3ccccc3)C[C@@H]1O2` has a cytotoxicity at 10 µM of 1.22%.
